# A selection: hits, their analogues and other compounds. The true share with any hit is near 2.7%.
# PREPL inhibitor: inhibitors of human prolyl oligopeptidase-like enzyme PREPL. inhibition, % at 5.96 µM. 320,000 tested, 0.68% active. Q4J6C6. recombinant PREPL, fluorescence polarization activity-based probe; in the data active = inhibition above about 43%;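 also: 0% = enzyme with DMSO and 100% = wells lacking enzyme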
# Lipid droplet: modulators of hepatic lipid droplet formation; AML12 mouse hepatocytes, oleate lipid droplets, BODIPY imaging; inhibition, % at 6.5 µM; 240,000 tested, 0.4% active; AID 1656;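 active = lipid droplet intensity inhibited by at least 50%, with more than 500 cells counted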
#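 Material: mouse AML12 hepatocyte cell line, fixed after treatment; Timing: compound with oleate, overnight; Technique: high-content imaging of BODIPY-stained droplets and DAPI nuclei; Probe or stimulus: oleate, 100 µM final; Dosing: compound at 6.5 µM only.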
# HTR2A ag: mouse HTR2A agonism via beta-arrestin recruitment; AID 624169; P35363; activation, % at 7.6 µM; CHO-K1 mHTR2A beta-arrestin complementation, luminescence; percent of 30 µM serotonin response; 360,000 tested, 0.66% active;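 active = activation above a run cutoff, the mean activation of all tested compounds plus 3 SD, cut at about 14% in these data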;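 also: 0% = plate median of compound wells and 100% = 30 µM serotonin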
# MC4R ag barr: agonists of human melanocortin 4 receptor (MC4R) beta-arrestin; 360,000 tested, 0.98% active; U2OS MC4R beta-arrestin complementation, luminescence; percent of melanotan II response, DMSO zero; activation, % at 8.9 µM;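 active = activation above a per-plate cutoff, the mean activation of sample wells on that plate plus 3 SD, cut at about 8% in these data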
# MC4R antagonist: antagonists of human melanocortin 4 receptor (MC4R) | inhibition, % at 6.5 µM | P32245 | MC4R-expressing cells, MTII-stimulated cAMP, LANCE TR-FRET | 360,000 tested, 0.48% active;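 active = inhibition above its plate's cutoff, the mean of tested wells on that plate plus 3 SD, cut at about 29% in these data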;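 also: 0% = Melanotan II alone and 100% = Melanotan II plus saturating MCL0020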
#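 System: U2OS cells stably expressing human melanocortin 4 receptor (MC4R). Reagent: Melanotan II challenge after compound preincubation. Doses: 6.5 µM. Times: 30-min compound, 1-h challenge, 1-h detection, room temperature. Measured by: TR-FRET with Eu-cAMP and labeled anti-cAMP, 671 nm. Replicates: singlicate.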
# NTR1 ag: activates human neurotensin receptor 1; P30989; NTR1-U2OS beta-arrestin-GFP spot imaging, agonist mode; activation, % at 20 µM; 330,000 tested, 0.17% active;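 active = activation at or above 40% of the spot to cytoplasm intensity ratio, with at least 20 cells analyzed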;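 also: 0% = DMSO without peptide and 100% = 100 nM NTR1 peptide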
# Target sequence (P30989 whole entry, looked up): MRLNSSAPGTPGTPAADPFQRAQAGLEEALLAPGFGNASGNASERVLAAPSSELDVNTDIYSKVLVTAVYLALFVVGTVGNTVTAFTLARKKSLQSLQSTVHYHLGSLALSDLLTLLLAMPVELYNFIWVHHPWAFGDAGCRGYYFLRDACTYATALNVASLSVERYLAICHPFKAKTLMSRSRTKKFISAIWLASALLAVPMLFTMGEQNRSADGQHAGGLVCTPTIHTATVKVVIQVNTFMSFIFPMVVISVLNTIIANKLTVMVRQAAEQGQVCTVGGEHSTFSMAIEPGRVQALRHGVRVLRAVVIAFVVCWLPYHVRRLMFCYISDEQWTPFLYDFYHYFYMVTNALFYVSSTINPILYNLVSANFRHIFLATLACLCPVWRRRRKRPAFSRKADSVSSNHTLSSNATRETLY
# MOR ag counter: counter-screen for mouse HTR2A agonists: human mu opioid receptor agonists | shares compounds with HTR2A ag | U2OS OPRM1 beta-arrestin PathHunter, luminescence; DMSO 0%, DAMGO 9.3 µM 100% | activation, % at 9.3 µM | 2,300 tested, 5.3% active | AID 624380;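 active = mean activation above the mean of DMSO-only wells plus 3 SD, cut at about 0.5% in these data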
# m5-HT2A ag conf: mouse HTR2A agonism confirmed. shares compounds with HTR2A ag. CHO-K1 PathHunter beta-arrestin recruitment, luminescence; DMSO 0%, 30 µM serotonin 100%. activation, % at 7.6 µM. 2,300 tested, 19% active;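 active = mean activation across triplicates above the hit threshold derived in the original primary screen, cut at about 15% in these data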
# An asterisk follows results filed as active; x = no result shown; ! = repeats disagree.
SMILES,PREPL inhibitor,Lipid droplet,HTR2A ag,MC4R ag barr,MC4R antagonist,NTR1 ag,MOR ag counter,m5-HT2A ag conf
O=C(Nc1ccc(Cl)c(S(=O)(=O)N2CCOCC2)c1)c1ccc(Cl)nc1,x,x,17*,0,6,6,0,0
NNC(=O)c1csc(Cc2c(Cl)sc3ccc(Cl)cc23)n1,-12,5,-1,-2,23,3,x,x
C=CCN1CCN(C(=O)c2ccc(-c3ccccc3)cc2)CC1,5,-1,2,0,17,-1,x,x
FC(F)Oc1ccc(-c2csc(=Nc3cccnc3)n2CC2CCCO2)cc1 (stereo unspecified),20,-3,-5,-1,8,4,x,x
NC[C@@H]1O[C@H](C23CC4CC(CC(C4)C2)C3)Cc2c1ccc(O)c2O,16,-41,26*,0,-22,10,0,100*
Cc1ccc(C(=O)c2cc([N+](=O)[O-])ccc2N2CCOCC2)c(C)c1,14,x,15*,-1,-18,3,0,-3
Cc1ccc(C(=O)c2cc([N+](=O)[O-])ccc2N2CCOCC2)cc1C,7,-12,1,-1,-5,5,x,x
O=C(NCc1ccccc1)C1C(c2ccccc2)=Nc2ccccc2N1C(=O)c1cnccn1 (stereo unspecified),x,x,14*,x,x,x,-1,0
OC(CSc1ccc(F)cc1)CN1CCN(c2ccccc2)CC1 (stereo unspecified),-13,-1,6,-1,-2,1,x,x
O=C(N/N=C/c1ccco1)c1ccc(NC(=O)c2ccc(Cl)cc2)cc1,18,-4,-1,-1,-5,1,x,x
COc1cc(OC)cc(-c2c(-c3ccsc3)c3cc(Br)ccc3n2C)c1,20,x,15*,3,0,8,0,-2
Cc1ccc(N2CC(C(=O)Nc3ccc(S(=O)(=O)N4CCOCC4)cc3)CC2=O)cc1 (stereo unspecified),10,4,1,-1,10,0,x,x
COc1ccc(NC2CCCN(C(=O)Cn3ccc(C)n3)C2)cc1OC (stereo unspecified),5,-2,15*,-1,-5,-1,0,0
O=C(Nc1ccccc1)Nc1nnc(SCc2ccc(Cl)cc2)s1,8,-10,17*,2,-6,4,0,-1
O=C(Nc1cccnc1)c1cc(-c2ccco2)on1,9,x,20*,-1,2,-1,-1,-2
Cc1[nH]n(-c2ccccc2)c(=O)c1N=Nc1ccccc1C(=O)O,2,-7,18*,0,-4,6,0,11
C=CCn1c(C)cc(C(=O)COC(=O)/C=C/c2cccc(OC)c2)c1C,-3,20,-2,0,-5,3,x,x
COC(=O)c1cc(S(=O)(=O)N2CCN(Cc3ccccc3)CC2)cn1C,-5,1,1,0,17,4,x,x
CC(C)=CC(=O)N1CC[C@@H](N2CCN(c3ccccc3F)CC2)[C@H](O)C1,-10,-5,17*,-2,5,0,0,43*
CCOc1cc(C(=O)NCC(=O)N/N=C/c2sccc2C)cc(OCC)c1OCC,1,-22,17*,-3,5,0,-1,-5
O=S(=O)(NOCc1ccc(Cl)cc1)c1ccc(Cl)cc1,-50,x,15*,3,-1,7,0,-3
Cc1cc(C)n(-c2nnc(C)n2N)n1,-2,x,18*,-1,2,0,0,-5
Cc1ccc(C(C)C)c(OCC(=O)OCC(=O)NC2CC2)c1,18,x,26*,0,5,-1,0,-1
COc1ccc(S(=O)(=O)N(C)CC(=O)N2CCCCCC2)cc1,12,-16,36*,-1,5,-1,-1,4
CCc1ccnc(NS(=O)(=O)c2ccc3c(c2)CCO3)c1,3,13,6,-1,0,0,x,x
SMILES,PREPL inhibitor,Lipid droplet,HTR2A ag,MC4R ag barr,MC4R antagonist,NTR1 ag,MOR ag counter,m5-HT2A ag conf
CC(=O)N1Cc2ccccc2CC1C(=O)NCc1ccccc1F (stereo unspecified),-15,-16,16*,-1,7,-1,0,-1
COc1ccc(CCNC(=O)C(=O)NCC2OCCN2S(=O)(=O)c2ccc(C)cc2)cc1 (stereo unspecified),-2,-2,4,-2,10,2,x,x
N#Cc1c(/N=C/c2ccco2)sc2c1CCCCC2,-2,x,14*,0,-6,1,0,21*
COc1ccc(-n2c(SCC(=O)Nc3cc(C(=O)O)ccc3C)nc3ccccc3c2=O)cc1Cl,10,14,17*,-1,16,0,-1,-2
COc1cccc(CN2CCC2(C)C(=O)Nc2cnc3ccccc3c2)c1F (stereo unspecified),x,x,-1,-1,16,x,x,x
CCOC(=O)Cn1c(=NC(=O)c2cccs2)sc2cc(C(=O)OC)ccc21,8,-15,3,1,4,-1,x,x
FC(F)(F)c1cccc(CC2CN(Cc3ccccc3)Cc3ccccc3N2c2cc(Cl)cc(Cl)c2)c1 (stereo unspecified),x,x,-4,2,7,x,x,x
CCOC(=O)C1=C(COC(=O)CCNS(=O)(=O)c2ccc(NC(C)=O)cc2)NC(=O)NC1C (stereo unspecified),14,x,3,1,2,2,x,x
C=CCn1c(-c2cccc(Cl)c2)n[nH]c1=S,-9,x,4,-2,12,0,x,x
CC(=O)c1ccccc1OCC(O)Cn1ccnc1 (stereo unspecified),2,-1,21*,1,2,1,-1,-3
Cn1nnnc1N=N/C(=N/Nc1ccccc1)c1ccccc1,13,4,16*,-4,-9,4,0,-4
COC(=O)c1cc(-c2cccc(OC)c2)c2c(=O)[nH]c(=O)n(C)c2n1,0,43,1,0,3,6,x,x
CCN(CC(=O)NCc1ccc(Cl)cc1)C(=O)c1sccc1C,6,x,-5,-2,4,1,x,x
Cc1ccc(C)c(Sc2ccc(NC(=O)CCl)cc2)c1,-11,18,x,x,x,3,x,x
CN(CCOc1ccccc1)Cc1ccccc1,x,x,20*,x,x,x,0,37*
COc1cc(-c2ccc3sc(-c4ccsc4)c(C#CCO)c3c2)cc(OC)c1OC,-1,x,18*,2,23,23,0,3
COc1cccc(/C=C/C(=C2/C(=O)N(c3ccccc3)N=C2C)c2ccccc2)c1OC,2,20,2,2,18,6,x,x
